From paper PMC6097893 (Cell chemical biology, 2018)

Experiments:
[1] = system: DENV2 NGC E-M196V mutant virus; experiment: Viral infectivity assay; format: cell-based, dengue virus serotype 2; settings: versus DENV2 NGC wildtype
How it was run: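 DENV2 inoculum in EBSS at MOI 1 pre-incubated with test compound over a concentration series, 45 min at 37 °C. The mixture was added to cell monolayers for 1 h at 37 °C, then washed off with PBS. Inhibitor-free medium was added for 24 h (single cycle). Supernatant yield was titred by plaque assay on BHK-21 cells with CMC overlay, 4.5 days, crystal violet.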

ZIKV PF13-251013-18 = experiment: Viral infectivity assay; format: cell-based, Zika virus; settings: read-out: IC90 against ZIKV PF13-251013-18, Vero cells
DENV2 sE-M196V = DENV2 sE-M196V (Dengue virus type 2, UniProt P14340, M476V); experiment: Biolayer interferometry, DENV2 sE-M196V; format: binding, dengue virus serotype 2; settings: versus wildtype sE
DENV2 sE Q271E = DENV2 sE Q271E (Dengue virus type 2, UniProt P14340, Q551E); experiment: Biolayer interferometry, DENV2 sE Q271E; format: binding, dengue virus serotype 2; settings: versus wildtype sE

## NC(=O)c1cccc(-c2cc(Nc3ccc(OC(F)(F)F)cc3)ncn2)c1 [GNF-2]
[1]
  Sensitivity of DENV2 E-M196V virus to compound: Reduced sensitivity
ZIKV PF13-251013-18
  IC90: 107 µM
DENV2 sE-M196V
  Effect of M196V mutation on binding: more significantly affected
DENV2 sE Q271E
  Effect of Q271E substitution on binding: affinity comparable to wildtype
